Laboratory results: ChEMBL document CHEMBL4382192, “Discovery of a potent dual ALK and EGFR T790M inhibitor” (Eur J Med Chem, 2017)

Assays:
[1] = test system: BaF3; assay: Antiproliferative activity against mouse BAF3 cells assessed as reduction in cell viability after 72 hrs by MTS assay; type: cell-based; settings: BaF3, 72 h
[2] = Metabolic stability in human liver microsomes assessed as parent compound remaining at 1 uM after 30 mins in presence of NADPH by LC/MS/MS analysis; type: ADME, Microsome; settings: read-out: Stability
In short: (§1)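 Compound at 1 μM final with 0.5 mg/mL microsomal protein in 100 mM phosphate buffer pH 7.4 at 37 °C, started by adding an NADPH-regenerating system. Reactions were quenched with cold acetonitrile at 0 and 30 min and spun down. Supernatant was analysed by LC-MS/MS. The 0-min sample, quenched before NADPH addition, was set as 100%, and percent parent remaining came from peak areas.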

[3] = Metabolic stability in dog liver microsomes assessed as parent compound remaining at 1 uM after 30 mins in presence of NADPH by LC/MS/MS analysis; type: ADME, Canis lupus familiaris, Microsome; settings: read-out: Stability; in short: as §1
[4] = Metabolic stability in rat liver microsomes assessed as parent compound remaining at 1 uM after 30 mins in presence of NADPH by LC/MS/MS analysis; type: ADME, Microsome; settings: read-out: Stability; in short: as §1
[5] = Metabolic stability in mouse liver microsomes assessed as parent compound remaining at 1 uM after 30 mins in presence of NADPH by LC/MS/MS analysis; type: ADME, Microsome; settings: read-out: Stability; in short: as §1
[6] = target: T1, CYP1A2 (Homo sapiens, UniProt P05177); assay: Residual activity of CYP1A2 in human liver microsomes at 10 uM using phenacetin O-deethylase as substrate preincubated for 5 mins followed by NADPH addition measured after 15 mins by LC/MS/MS analysis relative to control; settings: probe phenacetin (O-deethylation)
T1 sequence (P05177 whole entry): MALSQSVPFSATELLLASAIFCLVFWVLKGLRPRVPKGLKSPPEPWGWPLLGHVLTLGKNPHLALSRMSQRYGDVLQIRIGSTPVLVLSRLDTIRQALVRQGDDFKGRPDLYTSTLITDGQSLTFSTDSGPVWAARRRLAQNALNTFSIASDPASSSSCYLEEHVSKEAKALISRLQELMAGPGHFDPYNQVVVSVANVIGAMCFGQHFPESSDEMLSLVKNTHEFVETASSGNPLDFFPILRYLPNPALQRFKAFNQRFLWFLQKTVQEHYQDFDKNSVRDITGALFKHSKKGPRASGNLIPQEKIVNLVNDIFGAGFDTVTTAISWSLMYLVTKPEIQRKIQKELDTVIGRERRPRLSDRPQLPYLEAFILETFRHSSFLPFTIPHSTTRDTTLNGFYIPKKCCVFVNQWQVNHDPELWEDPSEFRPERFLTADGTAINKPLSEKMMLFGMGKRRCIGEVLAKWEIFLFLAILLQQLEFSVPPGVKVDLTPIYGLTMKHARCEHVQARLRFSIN

[7] = target: CYP3A4 (Homo sapiens, UniProt P08684); assay: Residual activity of CYP3A4 in human liver microsomes at 10 uM using midazolam 1-hydroxylase as substrate preincubated for 5 mins followed by NADPH addition measured after 15 mins by LC/MS/MS analysis relative to control; settings: probe midazolam (1-hydroxylation)
Chain of CYP3A4 (P08684 whole entry): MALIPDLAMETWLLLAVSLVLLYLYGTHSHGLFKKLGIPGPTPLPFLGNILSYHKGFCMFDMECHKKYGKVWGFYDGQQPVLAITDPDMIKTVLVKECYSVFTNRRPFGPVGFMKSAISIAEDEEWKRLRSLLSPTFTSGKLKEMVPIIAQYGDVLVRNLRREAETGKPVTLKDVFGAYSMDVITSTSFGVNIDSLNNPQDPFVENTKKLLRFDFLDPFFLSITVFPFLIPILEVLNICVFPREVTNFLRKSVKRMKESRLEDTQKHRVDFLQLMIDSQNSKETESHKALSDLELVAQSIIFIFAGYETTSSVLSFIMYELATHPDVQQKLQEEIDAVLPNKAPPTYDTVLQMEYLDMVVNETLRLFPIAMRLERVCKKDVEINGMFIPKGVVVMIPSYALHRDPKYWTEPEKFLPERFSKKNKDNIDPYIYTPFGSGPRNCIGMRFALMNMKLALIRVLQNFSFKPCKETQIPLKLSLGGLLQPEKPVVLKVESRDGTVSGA

[8] = target: CYP2C9 (Homo sapiens, UniProt P11712); assay: Residual activity of CYP2C9 in human liver microsomes at 10 uM using tolbutamide 4-hydroxylase as substrate preincubated for 5 mins followed by NADPH addition measured after 15 mins by LC/MS/MS analysis relative to control; settings: probe tolbutamide (4-hydroxylation)
Chain of CYP2C9 (P11712 whole entry): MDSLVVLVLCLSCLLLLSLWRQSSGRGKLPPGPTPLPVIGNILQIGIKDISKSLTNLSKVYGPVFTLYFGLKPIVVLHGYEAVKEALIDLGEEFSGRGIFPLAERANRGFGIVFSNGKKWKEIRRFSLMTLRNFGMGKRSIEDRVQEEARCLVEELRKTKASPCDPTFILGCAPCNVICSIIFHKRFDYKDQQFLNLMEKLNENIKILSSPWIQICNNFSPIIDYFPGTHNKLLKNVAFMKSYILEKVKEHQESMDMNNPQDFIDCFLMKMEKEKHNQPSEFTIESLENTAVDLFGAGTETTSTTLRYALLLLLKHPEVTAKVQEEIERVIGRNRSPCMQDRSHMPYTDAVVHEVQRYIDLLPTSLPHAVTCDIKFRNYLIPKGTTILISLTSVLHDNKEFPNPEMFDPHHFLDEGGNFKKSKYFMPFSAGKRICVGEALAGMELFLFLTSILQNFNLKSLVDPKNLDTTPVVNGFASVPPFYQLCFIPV

[9] = target: CYP2C19 (Homo sapiens, UniProt P33261); assay: Residual activity of CYP2C19 in human liver microsomes at 10 uM using S-mephenytoin 4-hydroxylase as substrate preincubated for 5 mins followed by NADPH addition measured after 15 mins by LC/MS/MS analysis relative to control; settings: probe S-mephenytoin (4-hydroxylation)
Chain of CYP2C19 (P33261 whole entry): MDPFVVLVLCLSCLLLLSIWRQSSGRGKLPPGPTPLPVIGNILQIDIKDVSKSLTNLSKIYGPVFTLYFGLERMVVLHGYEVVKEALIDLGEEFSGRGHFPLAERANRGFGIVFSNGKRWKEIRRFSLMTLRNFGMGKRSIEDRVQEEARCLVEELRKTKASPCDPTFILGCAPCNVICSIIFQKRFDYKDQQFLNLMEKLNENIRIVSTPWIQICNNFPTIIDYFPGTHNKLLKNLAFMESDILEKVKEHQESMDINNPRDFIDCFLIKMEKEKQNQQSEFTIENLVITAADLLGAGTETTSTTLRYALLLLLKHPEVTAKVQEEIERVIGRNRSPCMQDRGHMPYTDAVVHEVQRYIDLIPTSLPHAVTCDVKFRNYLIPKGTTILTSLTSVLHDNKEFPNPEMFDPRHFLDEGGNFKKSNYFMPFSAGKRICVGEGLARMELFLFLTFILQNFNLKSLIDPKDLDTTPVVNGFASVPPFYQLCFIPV

[10] = target: CYP2D6 (Homo sapiens, UniProt P10635); assay: Residual activity of CYP2D6 in human liver microsomes at 10 uM using dextromethorphan O-demethylase as substrate preincubated for 5 mins followed by NADPH addition measured after 15 mins by LC/MS/MS analysis relative to control; settings: probe dextromethorphan (O-demethylation)
Chain of CYP2D6 (P10635 whole entry, the tested form may be a part): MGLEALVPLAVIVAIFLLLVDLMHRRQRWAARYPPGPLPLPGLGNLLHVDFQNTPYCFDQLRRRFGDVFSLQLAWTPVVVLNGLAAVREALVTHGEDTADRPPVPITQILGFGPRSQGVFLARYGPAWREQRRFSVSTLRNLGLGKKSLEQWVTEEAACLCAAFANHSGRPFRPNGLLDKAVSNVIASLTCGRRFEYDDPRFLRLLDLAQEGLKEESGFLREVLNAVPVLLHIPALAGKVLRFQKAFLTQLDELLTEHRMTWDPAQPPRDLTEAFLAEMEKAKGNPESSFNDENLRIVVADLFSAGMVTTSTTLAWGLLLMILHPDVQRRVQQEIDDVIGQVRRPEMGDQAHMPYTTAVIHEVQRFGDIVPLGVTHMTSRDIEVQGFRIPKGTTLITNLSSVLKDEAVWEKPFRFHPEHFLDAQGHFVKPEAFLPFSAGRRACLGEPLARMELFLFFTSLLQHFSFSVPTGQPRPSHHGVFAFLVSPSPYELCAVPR

[11] = target: ALK tyrosine kinase receptor (Homo sapiens, UniProt Q9UM73); assay: Inhibition of GST-tagged human ALK cytoplasmic domain (1058 to 1620 residues) expressed in baculovirus expression system using Poly G:T (4:1) as substrate after 30 mins by Z-LYTE assay
Chain of ALK tyrosine kinase receptor (Q9UM73 whole entry, the tested form may be a part): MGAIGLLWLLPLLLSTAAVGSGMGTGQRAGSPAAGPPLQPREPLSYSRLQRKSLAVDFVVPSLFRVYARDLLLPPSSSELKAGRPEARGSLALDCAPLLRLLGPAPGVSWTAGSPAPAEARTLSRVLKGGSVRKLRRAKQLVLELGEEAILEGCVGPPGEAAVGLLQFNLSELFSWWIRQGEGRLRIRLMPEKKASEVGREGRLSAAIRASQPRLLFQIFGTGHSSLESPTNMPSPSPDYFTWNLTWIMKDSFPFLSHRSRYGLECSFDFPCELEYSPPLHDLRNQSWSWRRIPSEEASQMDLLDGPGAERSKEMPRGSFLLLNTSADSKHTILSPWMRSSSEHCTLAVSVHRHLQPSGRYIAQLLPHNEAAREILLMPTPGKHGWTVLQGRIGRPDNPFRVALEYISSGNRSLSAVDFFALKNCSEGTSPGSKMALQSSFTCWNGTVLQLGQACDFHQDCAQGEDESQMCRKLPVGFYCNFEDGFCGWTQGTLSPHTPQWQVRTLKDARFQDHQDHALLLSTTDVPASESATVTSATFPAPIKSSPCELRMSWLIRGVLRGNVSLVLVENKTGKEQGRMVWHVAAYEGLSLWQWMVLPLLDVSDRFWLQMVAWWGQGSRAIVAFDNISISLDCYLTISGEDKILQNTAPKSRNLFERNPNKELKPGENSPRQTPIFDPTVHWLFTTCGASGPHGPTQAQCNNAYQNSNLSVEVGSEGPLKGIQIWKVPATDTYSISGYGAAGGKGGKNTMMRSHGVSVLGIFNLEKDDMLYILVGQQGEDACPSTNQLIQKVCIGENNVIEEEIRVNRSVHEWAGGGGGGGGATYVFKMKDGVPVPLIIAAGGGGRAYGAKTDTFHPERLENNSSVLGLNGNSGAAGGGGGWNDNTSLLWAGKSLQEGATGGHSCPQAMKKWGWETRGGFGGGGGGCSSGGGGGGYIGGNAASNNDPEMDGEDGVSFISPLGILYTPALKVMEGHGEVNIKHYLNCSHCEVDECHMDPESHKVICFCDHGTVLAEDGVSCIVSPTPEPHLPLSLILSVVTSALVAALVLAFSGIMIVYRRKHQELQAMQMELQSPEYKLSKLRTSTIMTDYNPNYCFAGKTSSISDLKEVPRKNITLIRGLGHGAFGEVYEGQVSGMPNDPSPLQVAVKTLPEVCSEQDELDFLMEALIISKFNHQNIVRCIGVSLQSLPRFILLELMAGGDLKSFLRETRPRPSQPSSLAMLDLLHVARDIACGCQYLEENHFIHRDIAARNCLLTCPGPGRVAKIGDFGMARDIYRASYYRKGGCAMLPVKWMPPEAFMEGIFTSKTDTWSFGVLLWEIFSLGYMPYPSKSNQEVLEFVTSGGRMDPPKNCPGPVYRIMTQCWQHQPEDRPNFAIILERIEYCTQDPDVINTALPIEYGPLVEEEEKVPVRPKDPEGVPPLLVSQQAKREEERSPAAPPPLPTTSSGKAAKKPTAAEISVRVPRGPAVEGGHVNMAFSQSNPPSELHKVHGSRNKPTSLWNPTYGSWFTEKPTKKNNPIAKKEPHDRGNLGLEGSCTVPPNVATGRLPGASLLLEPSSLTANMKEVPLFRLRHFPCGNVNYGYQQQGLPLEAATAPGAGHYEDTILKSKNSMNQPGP

`C=CC(=O)Nc1cc(Nc2nccc(Nc3ccccc3S(=O)(=O)C(C)C)n2)c(OC)cc1N(C)CCN(C)C` showed an EC50 [1] of over 5 µM, a remaining at 0.5 h, 1 µM [2] of 5% and a remaining at 0.5 h, 1 µM [3] of 48%. The remaining at 0.5 h, 1 µM [4] was 22%, the remaining at 0.5 h, 1 µM [5] was 8% and the Activity at […], 10 µM [6] was 80%. It also gave an Activity at […], 10 µM [7] of 40%, an Activity at […], 10 µM [8] of 90% and an Activity at […], 10 µM [9] of 87%. The Activity at […], 10 µM [10] was 67%.
Work on `C=CC(=O)Nc1cc(Nc2ncc(F)c(Nc3ccccc3S(=O)(=O)N(C)C)n2)c(OC)cc1N(C)CCN(C)C` yielded a remaining at 0.5 h, 1 µM [2] of 9%, a remaining at 0.5 h, 1 µM [3] of 33% and a remaining at 0.5 h, 1 µM [4] of 7%. For the same molecule, the remaining at 0.5 h, 1 µM [5] was 10%, the Activity at […], 10 µM [6] was over 100% and the Activity at […], 10 µM [7] was 71%. It also gave an Activity at […], 10 µM [8] of 88%, an Activity at […], 10 µM [9] of 91% and an Activity at […], 10 µM [10] of over 100%.
Molecule `Cc1cc(Nc2ncc(Cl)c(Nc3ccccc3S(=O)(=O)C(C)C)n2)c(OC(C)C)cc1C1CCNCC1` [CERITINIB] has an EC50 [1] of over 5 µM.
Work on `C=CC(=O)Nc1cc(Nc2nccc(Nc3ccccc3S(=O)(=O)N(C)C)n2)c(OC)cc1N(C)CCN(C)C` yielded an EC50 [1] of over 5 µM, a remaining at 0.5 h, 1 µM [2] of 10% and a remaining at 0.5 h, 1 µM [3] of 50%. It also gave a remaining at 0.5 h, 1 µM [4] of 6%, a remaining at 0.5 h, 1 µM [5] of 5% and an Activity at […], 10 µM [6] of 82%. It also gave an Activity at […], 10 µM [7] of 56%, an Activity at […], 10 µM [8] of 88% and an Activity at […], 10 µM [9] of 85%. For the same molecule, the Activity at […], 10 µM [10] was 79%.
`C=CC(=O)Nc1cc(Nc2ncc(F)c(Nc3ccccc3P(C)(C)=O)n2)c(OC)cc1N(C)CCN(C)C` gave an EC50 [1] of over 5 µM, a remaining at 0.5 h, 1 µM [2] of 84% and a remaining at 0.5 h, 1 µM [3] of 87%. It also gave a remaining at 0.5 h, 1 µM [4] of 87%, a remaining at 0.5 h, 1 µM [5] of 80% and an Activity at […], 10 µM [6] of over 100%. The Activity at […], 10 µM [7] was over 100%, the Activity at […], 10 µM [8] was over 100% and the Activity at […], 10 µM [9] was over 100%. The Activity at […], 10 µM [10] was over 100%.
For `C=CC(=O)Nc1cc(Nc2nccc(-c3cn(C)c4ccccc34)n2)c(OC)cc1N(C)CCN(C)C` [OSIMERTINIB], the IC50 [11] was 177 nM and the EC50 [1] was over 5 µM.
In the case of `C=CC(=O)Nc1cc(Nc2ncc(I)c(Nc3ccccc3S(=O)(=O)N(C)C)n2)c(OC)cc1N(C)CCN(C)C`, the remaining at 0.5 h, 1 µM [2] is reported as 13%, the remaining at 0.5 h, 1 µM [3] is reported as 35% and the remaining at 0.5 h, 1 µM [4] is reported as 12%. The remaining at 0.5 h, 1 µM [5] was 12%, the Activity at […], 10 µM [6] was 79% and the Activity at […], 10 µM [7] was 54%. It also gave an Activity at […], 10 µM [8] of 85%, an Activity at […], 10 µM [9] of 67% and an Activity at […], 10 µM [10] of 93%.
For `C=CC(=O)Nc1cc(Nc2ncc(F)c(Nc3ccccc3S(=O)(=O)C(C)C)n2)c(OC)cc1N(C)CCN(C)C`, the EC50 [1] was over 5 µM, the remaining at 0.5 h, 1 µM [2] was 26% and the remaining at 0.5 h, 1 µM [3] was 27%. The remaining at 0.5 h, 1 µM [4] was 11%, the remaining at 0.5 h, 1 µM [5] was 15% and the Activity at […], 10 µM [6] was 91%. For the same molecule, the Activity at […], 10 µM [7] was 51%, the Activity at […], 10 µM [8] was 94% and the Activity at […], 10 µM [9] was 93%. It also gave an Activity at […], 10 µM [10] of 95%.
Molecule `C=CC(=O)Nc1cc(Nc2ncc(Cl)c(Nc3ccccc3S(=O)(=O)N(C)C)n2)c(OC)cc1N(C)CCN(C)C` has a remaining at 0.5 h, 1 µM [2] of 11%, a remaining at 0.5 h, 1 µM [3] of 31% and a remaining at 0.5 h, 1 µM [4] of 13%. It also gave a remaining at 0.5 h, 1 µM [5] of 23%, an Activity at […], 10 µM [6] of 87% and an Activity at […], 10 µM [7] of 39%. The Activity at […], 10 µM [8] was 59%, the Activity at […], 10 µM [9] was 75% and the Activity at […], 10 µM [10] was 88%.
`C=CC(=O)Nc1cc(Nc2ncc(I)c(Nc3ccccc3P(C)(C)=O)n2)c(OC)cc1N(C)CCN(C)C` gave an EC50 [1] of over 5 µM, a remaining at 0.5 h, 1 µM [2] of 65% and a remaining at 0.5 h, 1 µM [3] of 93%. For the same molecule, the remaining at 0.5 h, 1 µM [4] was 81%, the remaining at 0.5 h, 1 µM [5] was 57% and the Activity at […], 10 µM [6] was 91%. It also gave an Activity at […], 10 µM [7] of 88%, an Activity at […], 10 µM [8] of over 100% and an Activity at […], 10 µM [9] of 99%. For the same molecule, the Activity at […], 10 µM [10] was 80%.
Molecule `C=CC(=O)Nc1cc(Nc2ncc(Cl)c(Nc3ccccc3P(C)(C)=O)n2)c(OC)cc1N(C)CCN(C)C` has an EC50 [1] of over 5 µM, a remaining at 0.5 h, 1 µM [2] of 61% and a remaining at 0.5 h, 1 µM [3] of 77%. The remaining at 0.5 h, 1 µM [4] was 76%, the remaining at 0.5 h, 1 µM [5] was 66% and the Activity at […], 10 µM [6] was 93%. The Activity at […], 10 µM [7] was 91%, the Activity at […], 10 µM [8] was over 100% and the Activity at […], 10 µM [9] was 98%. The Activity at […], 10 µM [10] was 85%.
In the case of `C=CC(=O)Nc1cc(Nc2ncc(I)c(Nc3ccccc3S(=O)(=O)C(C)C)n2)c(OC)cc1N(C)CCN(C)C`, the EC50 [1] is reported as over 5 µM, the remaining at 0.5 h, 1 µM [2] is reported as 14% and the remaining at 0.5 h, 1 µM [3] is reported as 19%. For the same molecule, the remaining at 0.5 h, 1 µM [4] was 14%, the remaining at 0.5 h, 1 µM [5] was 10% and the Activity at […], 10 µM [6] was 81%. For the same molecule, the Activity at […], 10 µM [7] was 47%, the Activity at […], 10 µM [8] was 88% and the Activity at […], 10 µM [9] was 86%. The Activity at […], 10 µM [10] was 82%.
`C=CC(=O)Nc1cccc(Oc2nc(Nc3ccc(N4CCN(C)CC4)cc3OC)ncc2Cl)c1` gave an IC50 [11] of 990 nM and an EC50 [1] of over 5 µM.
`C=CC(=O)Nc1cc(Nc2nccc(Nc3ccccc3P(C)(C)=O)n2)c(OC)cc1N(C)CCN(C)C` gave an IC50 [11] of 695 nM, an EC50 [1] of over 5 µM and a remaining at 0.5 h, 1 µM [2] of 70%. It also gave a remaining at 0.5 h, 1 µM [3] of 73%, a remaining at 0.5 h, 1 µM [4] of 78% and a remaining at 0.5 h, 1 µM [5] of 76%. For the same molecule, the Activity at […], 10 µM [6] was 84%, the Activity at […], 10 µM [7] was 89% and the Activity at […], 10 µM [8] was 90%. It also gave an Activity at […], 10 µM [9] of over 100% and an Activity at […], 10 µM [10] of 87%.
